Sampled rows, rich in hits. Any-hit rate of the full collection: about 1.9%.
CaV13 FRET inh: Disruptors of the CACNA1D IQ motif to Ca2+-dependent inactivation inhibitor domain association, primary screening, Förster resonance energy transfer in intact living …; HEK cells, CFP/YFP FRET ICDI-IQ, plate reader, 10 min; percent FRET-ratio fall versus neutral wells; inhibition, % at 12.3 µM; hit rate 0.098% among 340,000;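 active means mean replicate inhibition of at least 30% and at least 1% of replicates passing that level; inconclusive means only one of the two criteria is met; inactive means neither criterion is met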
HDAC3 inhib: inhibitors of human histone deacetylase 3 | O15379 | recombinant HDAC3, fluorogenic peptide/trypsin coupled, fluorescence | inhibition, % at 8.3 µM | hit rate 0.15% among 320,000 | AID 2718; in the data active means inhibition above about 26%, passing the limit was not always enough; inconclusive means no clear call, values can overlap the other calls
Target sequence (O15379 whole entry, looked up): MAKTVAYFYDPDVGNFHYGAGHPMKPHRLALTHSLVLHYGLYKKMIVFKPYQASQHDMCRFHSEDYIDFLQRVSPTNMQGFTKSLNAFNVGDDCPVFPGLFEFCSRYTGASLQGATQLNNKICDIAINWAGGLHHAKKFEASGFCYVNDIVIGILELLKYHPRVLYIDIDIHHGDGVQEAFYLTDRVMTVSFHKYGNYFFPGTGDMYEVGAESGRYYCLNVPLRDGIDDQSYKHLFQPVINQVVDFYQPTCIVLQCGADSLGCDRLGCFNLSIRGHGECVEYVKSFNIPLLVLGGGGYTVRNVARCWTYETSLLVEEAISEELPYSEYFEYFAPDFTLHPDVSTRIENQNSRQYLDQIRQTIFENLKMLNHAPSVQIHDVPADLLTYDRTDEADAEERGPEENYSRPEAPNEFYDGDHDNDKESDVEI
RanGTP-Imp inh: disruptors of Ran-importin-beta complex formation – biochemical, FRET, CFP-Ran, YFP-importin-beta, homogeneous, primary screen; cell-free CFP-Ran/YFP-importin-beta FRET ratio; inhibition, % (no concentration beside the values); hit rate 1.1% among 300,000;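 active means more than half of the replicate wells show a fall in the fluorescence ratio signal beyond about 16%, limit read from the data, passing the limit was not always enough; inconclusive means exactly half of the replicate wells pass the set limit; inactive means fewer than half of replicates pass the limit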
LANA-H2B inh: blocks KSHV LANA binding to histone H2A/H2B | cell-free LANA-H2A/H2B peptide, fluorescence polarization | hit rate 0.6% among 320,000 | inhibition, % (concentration not given with the values) | Q9QR71 | AID 2629; in the data active means inhibition mostly above about 10%, no sharp cut-off; inactive means mostly below about 6.7%
Runt-SMMHC FRET: Runt domain-CBFb-SMMHC interaction inhibition. Q01196+Q13951. Cerulean-Runt/Venus-CBFb-SMMHC FRET ratio 530/480, 1 h. inhibition, % at 20 µM. hit rate 0.74% among 220,000. AID 1434;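 active means mean inhibition across duplicate retests at 20 µM reaching about 50%, limit read from the data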;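 further: inhibitors lower the FRET ratio by blocking Runt binding to CBFb-SMMHC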
Runt-CBFb FRET: Runt domain-CBFb interaction inhibition | Q01196+Q13951 | Cerulean-Runt/Venus-CBFb FRET ratio 530/480, 1 h | inhibition, % at 20 µM | hit rate 0.46% among 220,000 | AID 1496;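 active means inhibition over about 50% at 20 µM in the single-dose screen, limit read from the data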
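Assay system: Cerulean-Runt domain / Medium: Tris 50 mM pH 7.5, KCl, K2SO4, 0.01% BSA / Timing: protein complex preformed 1 h, compound exposure 1 h, room temperature, dark / Measured by: FRET, excitation 422 nm, emission at 530 and 480 nm / Evaluation: loss of energy transfer signal / Control set: 5 µM unlabeled CBFb as full-inhibition high control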
Numbers stand for hits; i = inactive; ? = inconclusive; nt = no result shown.

SMILES	CaV13 FRET inh	HDAC3 inhib	RanGTP-Imp inh	LANA-H2B inh	Runt-SMMHC FRET	Runt-CBFb FRET
CCOc1ccc(S(=O)(=O)NCCC(=O)NCC2(N3CCCCC3)CCCCC2)cc1	nt	i	i	168	nt	nt
CC1CCN(C(=S)c2ccc(N(C)C)cc2)CC1	i	i	i	i	i	i
C=C(C)CSc1cc(C)c(C#N)c2nc3ccccc3n12	i	i	56	i	i	i
CCNc1cc(O)ccc1C	nt	i	nt	i	nt	nt
CC(C)NC(=O)CSc1ccccc1C(=O)N1CCN(S(=O)(=O)/C=C/c2ccccc2)CC1	i	i	nt	17	nt	nt
CC(C(=O)Nc1nnc(C2CC2)s1)N1C(=O)C2CC=CCC2C1=O (stereo not given)	i	i	nt	12.9	nt	nt
COc1cccc(CC(=O)Nc2cc(C(F)(F)F)ccc2N2CCCC2)c1	i	i	i	i	nt	nt
O=C(Nc1ccccc1)O/N=C/c1ccc(F)cc1	i	i	i	i	nt	nt
O=C(CSc1nc(-c2ccccc2)nn1C(=O)c1ccccc1)Nc1cccc([N+](=O)[O-])c1	i	41	i	i	i	i
CN(C)S(=O)(=O)c1cccc(N=C2NN=C(c3ccccc3)CS2)c1	i	i	nt	44.1	i	i
COc1cc(C(c2c(C(=O)O)[nH]c3ccccc23)c2c(C(=O)O)[nH]c3ccccc23)ccc1OCc1ccccc1	103	i	i	i	nt	nt
O=C(O)CCCN1C(=O)C2C3CC(C2C1=O)C1C(c2ccccc2)c2sc(=O)[nH]c2SC31 (stereo not given)	i	i	i	i	i	i
CN(C)C(=O)CCc1ccc2c3c([nH]c2c1)[C@]1(C)[C@@H](C(=O)N2CCOCC2)C[C@H](CC(=O)NCCC2=CCCCC2)C(=O)N1CC3	i	nt	nt	nt	nt	nt
Cc1c(NC(=O)C(C)Oc2ccc(Br)cc2)c(=O)n(-c2ccccc2)n1C (stereo not given)	i	i	nt	i	nt	nt
CSc1nc(NCC(C)C)c2c3c(sc2n1)CN(C)CC3	i	i	16.9	i	i	i
CN1CCc2c(sc(NC(=O)c3ccc(C(=O)c4ccccc4)cc3)c2C(N)=O)C1	i	i	i	i	nt	nt
CC1(C)c2[nH]c3ccccc3c2C[C@@H]2C(=O)N(Cc3ccccc3Cl)C(=O)N21	i	i	i	i	nt	nt
COc1ccc(CNC(=O)COC(=O)C(CCSC)NC(=O)c2ccco2)cc1OC (stereo not given)	i	i	nt	117	nt	nt
CCSc1ccc(-c2nn(-c3ccccc3)cc2/C=C(/C#N)C(=O)NCCCOC)cc1	i	i	nt	i	60	i
Cc1nc2ccc(S(=O)(=O)N3CCCCC3)cc2s1	i	i	i	i	nt	nt
O=C1CCCN2N=C(SCC(=O)Nc3cccc(Cl)c3)SC2=N1	i	i	i	26	nt	nt
CCc1ccc(C2N(c3ccc(OC)cc3)C(=O)C3CCCN32)cc1 (stereo not given)	i	i	i	i	i	i
Cn1ncc(Cl)c1C(=O)NCC1CCCO1 (stereo not given)	i	i	i	14	nt	nt
CC(C)(C)c1cc(-c2nc(N)nc(N)n2)cc(C(C)(C)C)c1	i	i	i	i	i	i
COc1ccc(C(=O)Nc2ccc(C(=O)N3CCCCC3C)cc2)c(OC)c1OC (stereo not given)	i	i	i	i	nt	nt
SMILES	CaV13 FRET inh	HDAC3 inhib	RanGTP-Imp inh	LANA-H2B inh	Runt-SMMHC FRET	Runt-CBFb FRET
CNc1ccc(Br)cc1C(O)c1ccccc1 (stereo not given)	i	i	i	i	i	i
COc1cccc(CN2CCN(C3CCOCC3)CC2CCO)c1 (stereo not given)	i	nt	i	nt	i	i
Cc1nc([N+](=O)[O-])c(Sc2nc3ccc([N+](=O)[O-])cc3[nH]2)n1Cc1ccccc1	i	i	i	i	i	115
C/C(N)=C(/C#N)C(=O)COc1ccc(Cl)cc1Cl	i	i	?	i	i	i
C=CCC[C@@H](Cc1ccc(F)cc1)C(=O)OC[C@@H](NC(=O)[C@@H](CC=C)CC(=O)N(CCO)Cc1ccccc1)c1ccccc1	i	38	nt	i	nt	nt
CCOc1ccc(-c2c(=O)n(O)c3ccccc3[n+]2[O-])cc1	i	i	i	i	nt	nt
COC(=O)c1ccc(CN2CCC(CO)(Cc3ccccc3Cl)CC2)cc1	i	i	i	i	nt	nt
CC(C)NC(=S)N1CCCN(c2ncccc2[N+](=O)[O-])CC1	i	i	i	i	nt	nt
CC(C)S(=O)(=O)C1=NSC2=NC(=O)/C(=C\c3ccc(-c4ccccc4)o3)C(=N)N21	i	i	?	i	82	i
O=C(NNc1cccc(Cl)n1)c1c(Cl)cccc1Cl	i	i	i	i	i	nt
C=CCNC(=S)N1CCN(Cc2ccccc2)CC1	i	i	i	18	i	i
CCOC(=O)c1cc(-c2ccccc2C)nn1Cc1cc(C)no1	i	i	nt	i	nt	nt
O=C(CCNC(=O)N1CC(=O)Nc2ccccc21)NCc1cccc(Cl)c1	i	i	i	i	nt	nt
CC(C)OC(=O)CC(=O)CSc1nc2c(cc1C#N)CCCCCC2	i	i	i	i	78	i
CC1CN(Cc2ccccc2)c2nc3c(c(=O)[nH]c(=O)n3C)n2C1 (stereo not given)	i	i	i	i	i	i
CCOc1cc(S(=O)(=O)NC2CCCCCC2)ccc1F	nt	i	i	22	i	i
Cc1[nH]nc2c1C(c1ccc(-c3ccc(Cl)cc3)o1)C(C#N)=C(N)O2 (stereo not given)	i	i	i	i	i	i
Cc1ccc2cc(C#N)c(NCCNC(=O)C3CCC3)nc2c1C	i	i	19	53	78	i
CCOC(=O)C1CCN(C(=O)Nc2ccc3c(c2)nc(C)n3C)CC1	i	i	i	i	i	i
Cc1cc(NCCCCO)n2c(nc3ccccc32)c1C#N	i	i	38	i	i	i
CNc1snc(C)c1C(=O)OC(C)C(=O)Nc1cccc(C)c1 (stereo not given)	i	i	nt	i	nt	nt
Cc1ccc(CN2C(=O)N/C(=C/c3ccc(-c4ccc(C(=O)O)cc4)o3)C2=O)cc1	i	i	?	i	80	126
O=c1[nH]c(Nc2ccc(F)cc2)cc2ccccc12	i	i	54	i	i	i
Cc1ccccc1C(=O)Nc1ccnn1C1CCN(Cc2cnn(C(C)C)c2)CC1	i	i	i	17.1	nt	nt
O=C(Nc1ccc2nc(-c3ccccn3)c(-c3ccccn3)nc2c1)N1CCOCC1	i	i	20	i	i	i
Cc1cccnc1NC(=O)c1ccc(S(=O)(=O)N2CCCCCC2)cc1	i	i	i	i	nt	nt
COCC(=O)n1nc(-c2ccc(Cl)cc2)nc1NCc1ccc(F)cc1	i	i	i	i	i	i
CC(C)n1c(=NC(=O)c2ccco2)c(C#N)cc2c(=O)n3ccccc3cc21	nt	i	107.2	i	82.8	i
CCOc1ccccc1CN1CCN(C2CCN(c3ccccc3F)CC2)CC1CCO (stereo not given)	i	i	i	i	i	i
COc1ccc(N2C(=O)CC(Sc3nccc(C)n3)C2=O)c(OC)c1 (stereo not given)	i	nt	nt	nt	nt	nt

Source: PubChem (several laboratories)
